From ChEMBL document CHEMBL2146400, “Antiophidic solanidane steroidal alkaloids from Solanum campaniforme” (J Nat Prod, 2011)
Calls of active or inactive are those of the source. The rule behind the calls is not given here.

Assays:
MDA-MB-435 = assay: Antiproliferative activity against human MDA-MB-435 cells; assay type: functional, cell-based
HCT-8 = assay: Antiproliferative activity against human HCT8 cells; assay type: functional, cell-based
HL-60 = assay: Antiproliferative activity against human HL60 cells; assay type: functional, cell-based
[1] = Fntinecrotizing activity against Bothropoides pauloensis venom-induced hemorrhage in Swiss mouse assessed as reduction in skin necrotic regions at 50 ug preincubated with venom for 30 mins before venom injection measured 2 hrs post dose; assay type: ADME, tissue-based, Skin of body; settings: bothrops pauloensis, in vivo
SF-295 = assay: Antiproliferative activity against human SF295 cells; assay type: functional, cell-based
[2] = target: T1, Basic phospholipase A2 homolog BnSP-7 (Bothropoides pauloensis) (UniProt Q9IAT9); assay: Inhibition of Phospholipase A2 Asp49 in Bothropoides pauloensis at 1:1 venom to drug ratio incubated up to 40 mins using 4N3OBA substrate by multiwell plate reader method; settings: Bothrops pauloensis
T1 sequence (whole entry): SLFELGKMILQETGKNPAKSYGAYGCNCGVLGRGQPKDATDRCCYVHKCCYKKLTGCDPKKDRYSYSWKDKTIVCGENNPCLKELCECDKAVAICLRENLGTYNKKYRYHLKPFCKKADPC
Procedure, shortened: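 Whole venom (1 mg/mL), alone or preincubated 1:1 (w:w) with compound, was added to Tris-HCl 0.1 M, Ca2+ 0.01 M, pH 8.0, with 4-nitro-3-octanoyloxybenzoic acid substrate. Mixture was kept at 37 °C up to 40 min, reading A425 every 5 min. V0 came from the absorbance increase after 20 min.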

Bothrops pauloensis [3] = assay: Antihemorrhagic activity against Bothropoides pauloensis venom-induced hemorrhage in Swiss mouse assessed as reduction in intensity of hemorrhage area at 50 ug preincubated with venom for 30 mins before venom injection measured 2 hrs post dose; assay type: functional
Procedure, shortened: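 Venom (50 μg) was premixed with 50 μg alkaloid in 50 μL 1% DMSO–PBS, pH 7.2, and held 30 min at 37 °C before injection. At 2 h, five mice were killed and the inner dorsal skin was imaged. Intensity I = A × (N − H): A is area in mm2, N and H are mean colour intensity of normal and hemorrhagic skin. ANOVA/Dunnett.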

Bothrops pauloensis [4] = assay: Antiophidic activity against Bothropoides pauloensis venom-induced myotoxicity in Swiss mouse assessed as creatine kinase level at 50 ug preincubated with venom for 30 mins before venom injection measured 2 to 48 hrs post dose; assay type: functional
Procedure, shortened: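 Injected mixture was 50 μg venom with 50 μg alkaloid in 50 μL 1% DMSO–PBS (pH 7.2), preincubated 30 min at 37 °C; vehicle controls. Retro-orbital blood was taken at 2, 4, 8, 24 and 48 h. Plasma creatine kinase was measured by UV kit, in U/L (1 U = 1 μmol NADH/min at 37 °C). Mean ± SEM.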

Bothrops pauloensis [5] = assay: Antihemorrhagic activity against Bothropoides pauloensis venom-induced hemorrhage in Swiss mouse assessed as decrease in hemorrhagic area at 50 ug preincubated with venom for 30 mins before venom injection measured 2 hrs post dose; assay type: functional
Procedure, shortened: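 Mice received 50 μL of 1% DMSO–PBS (pH 7.2) holding 50 μg B. pauloensis venom plus 50 μg alkaloid, preincubated 30 min at 37 °C. Vehicle-only negative controls. Five animals were killed at 2 h, and the inner dorsal skin was photographed. Hemorrhagic area was measured in mm2. Mean ± SEM, ANOVA with Dunnett's test.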

| SMILES | Activity (MDA-MB-435) | Activity (HCT-8) | Activity (HL-60) | Activity [1] | Activity (SF-295) | inhibition [2] | Activity (Bothrops pauloensis [3]) | Activity (Bothrops pauloensis [4]) | Activity (Bothrops pauloensis [5]) |
| --- | --- | --- | --- | --- | --- | --- | --- | --- | --- |
| C[C@H]1C[C@H]2O[C@]23[C@@H](C)[C@H]2[C@H](C[C@H]4[C@@H]5CCC6=CC(=O)C=C[C@]6(C)[C@H]5CC[C@]24C)N3C1 (relative stereo) | inactive | inactive | inactive | Active | inactive | inactive | Active | Active | Active |
| Cc1ccc(O)cc1CC[C@@H]1[C@@H](O)CC[C@]2(C)[C@@H]3[C@H](C[C@@H]12)N1C[C@@H](C)C[C@H]2O[C@]21[C@H]3C (relative stereo) | inactive | inactive | inactive | – | inactive | inactive | – | Active | – |
| C[C@H]1C[C@H]2O[C@]23[C@@H](C)[C@H]2[C@H](C[C@H]4[C@@H]5CCC6=CC(=O)C=C[C@]6(C)C5=CC[C@]24C)N3C1 | inactive | inactive | inactive | Active | inactive | inactive | Active | Active | Active |
